From ChEMBL document CHEMBL4689842, “EUbOPEN Chemogenomics Library wave 1” (2021)

Tested on: U2OS
Assay: Multiplex assay against U2OS
Assay type: toxicity, cell-based
Settings: human
Method in brief: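 Values for tubulin, mitochondrial-mass and membrane-permeability phenotypes are per cents of cells with healthy nuclei. These cells were identified by CellPathfinder machine-learning gating of live cells that had been stained at seeding with Hoechst33342, BioTracker Green Microtubule Cytoskeleton Dye, MitoTracker Red and Annexin V Alexa Fluor 680 and imaged on a CQ1 microscope at 37°C and 5% CO2 after compound addition. The gating first set Hoechst high-intensity objects apart from normal cells, then split normal cells into healthy, pyknosed or fragmented nuclei, and pyknosed cells into mitotic or apoptotic.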

[1] = 12 h, 1 µM, compound concentration 1 uM, replicate 1
[2] = 12 h, 1 µM, compound concentration 1 uM, replicate 2
[3] = 12 h, 10 µM, compound concentration 10 uM, replicate 1
[4] = 12 h, 10 µM, compound concentration 10 uM, replicate 2
[5] = 24 h, 1 µM, compound concentration 1 uM, replicate 1
[6] = 24 h, 1 µM, compound concentration 1 uM, replicate 2
[7] = 24 h, 10 µM, compound concentration 10 uM, replicate 1
[8] = 24 h, 10 µM, compound concentration 10 uM, replicate 2
[9] = 48 h, 1 µM, compound concentration 1 uM, replicate 1
[10] = 48 h, 1 µM, compound concentration 1 uM, replicate 2
[11] = 48 h, 10 µM, compound concentration 10 uM, replicate 1
[12] = 48 h, 10 µM, compound concentration 10 uM, replicate 2

SMILES: CCc1cccc(CC)c1NC(=O)c1nn(C)c2c1CCc1cnc(Nc3ccc(C(=O)NC4CCN(C)CC4)cc3OC(F)(F)F)nc1-2
- Population Apoptotic (%) [1]: 34%
- Population Fragmented Nuclei (%) [1]: 18%
- Population Healthy Nuclei (%) [1]: 60%
- Population Hoechst High Intensity Objects (%) [1]: 9%
- Population Membrane Permeable-Phenotype (%) [1]: 3%
- Population Mitochondria Different-Phenotype (%) [1]: 22%
- Population Mitotic Cells (%) [1]: 65%
- Population Normal (%) [1]: 90%
- Population Pyknosed Nuclei (%) [1]: 20%
- Population Tubulin-Different-Phenotype (%) [1]: 12%
- Total Cell Count [1]: 191
- Population Apoptotic (%) [2]: 40%
- Population Fragmented Nuclei (%) [2]: 1%
- Population Healthy Nuclei (%) [2]: 83%
- Population Hoechst High Intensity Objects (%) [2]: 13%
- Population Membrane Permeable-Phenotype (%) [2]: 5%
- Population Mitochondria Different-Phenotype (%) [2]: 14%
- Population Mitotic Cells (%) [2]: 60%
- Population Normal (%) [2]: 86%
- Population Pyknosed Nuclei (%) [2]: 15%
- Population Tubulin-Different-Phenotype (%) [2]: 18%
- Total Cell Count [2]: 51
- Population Apoptotic (%) [3]: 50%
- Population Fragmented Nuclei (%) [3]: 18%
- Population Healthy Nuclei (%) [3]: 54%
- Population Hoechst High Intensity Objects (%) [3]: 5%
- Population Membrane Permeable-Phenotype (%) [3]: 34%
- Population Mitochondria Different-Phenotype (%) [3]: 97%
- Population Mitotic Cells (%) [3]: 50%
- Population Normal (%) [3]: 94%
- Population Pyknosed Nuclei (%) [3]: 26%
- Population Tubulin-Different-Phenotype (%) [3]: 99%
- Total Cell Count [3]: 156
- Population Apoptotic (%) [4]: 46%
- Population Fragmented Nuclei (%) [4]: 12%
- Population Healthy Nuclei (%) [4]: 70%
- Population Membrane Permeable-Phenotype (%) [4]: 15%
- Population Mitochondria Different-Phenotype (%) [4]: 98%
- Population Mitotic Cells (%) [4]: 53%
- Population Pyknosed Nuclei (%) [4]: 17%
- Population Tubulin-Different-Phenotype (%) [4]: 86%
- Total Cell Count [4]: 75
- Population Apoptotic (%) [5]: 44%
- Population Fragmented Nuclei (%) [5]: 15%
- Population Healthy Nuclei (%) [5]: 64%
- Population Hoechst High Intensity Objects (%) [5]: 7%
- Population Membrane Permeable-Phenotype (%) [5]: 3%
- Population Mitochondria Different-Phenotype (%) [5]: 18%
- Population Mitotic Cells (%) [5]: 55%
- Population Normal (%) [5]: 92%
- Population Pyknosed Nuclei (%) [5]: 20%
- Population Tubulin-Different-Phenotype (%) [5]: 11%
- Total Cell Count [5]: 190
- Population Apoptotic (%) [6]: 37%
- Population Fragmented Nuclei (%) [6]: 7%
- Population Healthy Nuclei (%) [6]: 81%
- Population Hoechst High Intensity Objects (%) [6]: 10%
- Population Membrane Permeable-Phenotype (%) [6]: 5%
- Population Mitochondria Different-Phenotype (%) [6]: 12%
- Population Mitotic Cells (%) [6]: 62%
- Population Normal (%) [6]: 89%
- Population Pyknosed Nuclei (%) [6]: 11%
- Population Tubulin-Different-Phenotype (%) [6]: 19%
- Total Cell Count [6]: 53
- Population Apoptotic (%) [7]: 56%
- Population Fragmented Nuclei (%) [7]: 20%
- Population Healthy Nuclei (%) [7]: 48%
- Population Hoechst High Intensity Objects (%) [7]: 5%
- Population Membrane Permeable-Phenotype (%) [7]: 40%
- Population Mitochondria Different-Phenotype (%) [7]: 100%
- Population Mitotic Cells (%) [7]: 43%
- Population Normal (%) [7]: 94%
- Population Pyknosed Nuclei (%) [7]: 30%
- Population Tubulin-Different-Phenotype (%) [7]: 97%
- Total Cell Count [7]: 156
- Population Apoptotic (%) [8]: 50%
- Population Fragmented Nuclei (%) [8]: 15%
- Population Healthy Nuclei (%) [8]: 63%
- Population Hoechst High Intensity Objects (%) [8]: 2%
- Population Membrane Permeable-Phenotype (%) [8]: 26%
- Population Mitochondria Different-Phenotype (%) [8]: 91%
- Population Mitotic Cells (%) [8]: 50%
- Population Normal (%) [8]: 97%
- Population Pyknosed Nuclei (%) [8]: 20%
- Population Tubulin-Different-Phenotype (%) [8]: 73%
- Total Cell Count [8]: 77
- Population Apoptotic (%) [9]: 46%
- Population Fragmented Nuclei (%) [9]: 19%
- Population Healthy Nuclei (%) [9]: 54%
- Population Hoechst High Intensity Objects (%) [9]: 9%
- Population Membrane Permeable-Phenotype (%) [9]: 5%
- Population Mitochondria Different-Phenotype (%) [9]: 18%
- Population Mitotic Cells (%) [9]: 53%
- Population Normal (%) [9]: 90%
- Population Pyknosed Nuclei (%) [9]: 25%
- Population Tubulin-Different-Phenotype (%) [9]: 17%
- Total Cell Count [9]: 179
- Population Apoptotic (%) [10]: 9%
- Population Fragmented Nuclei (%) [10]: 16%
- Population Healthy Nuclei (%) [10]: 72%
- Population Hoechst High Intensity Objects (%) [10]: 4%
- Population Membrane Permeable-Phenotype (%) [10]: 7%
- Population Mitochondria Different-Phenotype (%) [10]: 19%
- Population Mitotic Cells (%) [10]: 90%
- Population Normal (%) [10]: 95%
- Population Pyknosed Nuclei (%) [10]: 11%
- Population Tubulin-Different-Phenotype (%) [10]: 23%
- Total Cell Count [10]: 49
- Population Apoptotic (%) [11]: 57%
- Population Fragmented Nuclei (%) [11]: 27%
- Population Healthy Nuclei (%) [11]: 34%
- Population Hoechst High Intensity Objects (%) [11]: 5%
- Population Membrane Permeable-Phenotype (%) [11]: 57%
- Population Mitochondria Different-Phenotype (%) [11]: 95%
- Population Mitotic Cells (%) [11]: 42%
- Population Normal (%) [11]: 94%
- Population Pyknosed Nuclei (%) [11]: 38%
- Population Tubulin-Different-Phenotype (%) [11]: 98%
- Total Cell Count [11]: 188
- Population Apoptotic (%) [12]: 44%
- Population Fragmented Nuclei (%) [12]: 11%
- Population Healthy Nuclei (%) [12]: 51%
- Population Membrane Permeable-Phenotype (%) [12]: 35%
- Population Mitochondria Different-Phenotype (%) [12]: 86%
- Population Mitotic Cells (%) [12]: 55%
- Population Pyknosed Nuclei (%) [12]: 37%
- Population Tubulin-Different-Phenotype (%) [12]: 64%
- Total Cell Count [12]: 97
